These results are taken from ChEMBL document CHEMBL3272249, “Esters of N-tert-butylarterenol. Long-acting new bronchodilators with reduced cardiac effects” (J Med Chem, 1976).

Data set [1] deals with Canis familiaris. Nature of the data set: Bronchodilator activity in dog assessed as time of inhibition of carbachol or histamine-induced bronchoconstriction at 5 to 10 mg/kg, iv relative to control. The class given is functional, Canis lupus familiaris. As to conditions: dose mg/kg 5-10. Put shortly: (§1)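 Anesthetized dogs with an airway cannula and a nonbreathing valve. Bronchoconstriction was induced by iv carbachol (2–4 μg/kg) or histamine diphosphate (20–50 μg/kg) and read as change in airway pressure by transducer. Each compound was tested against both agonists in different dogs, and the results were combined and averaged. Effect is % inhibition of control constriction, with at least three dogs per dose. Drugs were dissolved fresh in distilled water, diluted in saline and kept on ice.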

The test system of data set [2] is Canis familiaris. Briefly: Bronchodilator activity in dog assessed as degree of inhibition of carbachol or histamine-induced bronchoconstriction at 5 to 10 mg/kg, iv relative to control. The class given is functional, Canis lupus familiaris. Particulars: dose mg/kg 5-10. Put shortly:
(§2)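 Anesthetized dogs, trachea cannulated with a nonbreathing valve. Bronchoconstriction induced by iv carbachol (2–4 μg/kg) or histamine diphosphate (20–50 μg/kg) in separate animals, and airway pressure recorded by transducer. Drug stocks were made fresh in distilled water, diluted in saline and kept on ice. Read-out was percent inhibition of control constriction, averaged over at least three dogs per dose at the higher dose. Carbachol and histamine data were combined.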

In data set [3] the test system is Canis familiaris. Briefly: Cardiotoxicity in spontaneously respiring dog assessed as time of increase in heart rate at 50 to 100 mg/kg, iv relative to control. Further details: dose 50-100 mg/kg, route intravenous. Particulars: in vivo. The class given is toxicity, organism-based, Canis lupus familiaris. Put shortly:
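Anesthetized, spontaneously respiring dogs. Heart rate monitored by lead II EKG, with blood pressure taken from the right femoral artery by pressure transducer and recorded on a polygraph. Drug stocks made fresh in distilled water, diluted in physiological saline and kept on ice. Dosing was iv, id or it as listed. The duration of the heart-rate increase was recorded in h, with more than 4 dogs per dose.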

In data set [4] the test system is Canis familiaris. Briefly: Bronchodilator activity in dog assessed as time of inhibition of carbachol or histamine-induced bronchoconstriction at 440 to 880 mg/kg, it relative to control. The class given is functional, Canis lupus familiaris. As to conditions: dose mg/kg 440-880; route endotracheal. Put shortly: as §1
Data set [5] has as its system Canis familiaris. Nature of the data set: Bronchodilator activity in dog assessed as time of inhibition of carbachol or histamine-induced bronchoconstriction at 50 to 100 mg/kg, iv relative to control. The format is functional, Canis lupus familiaris. As to conditions: dose mg/kg 50-100. Put shortly:
as §1

Data set [6] concerns Canis familiaris. Nature of the data set: Cardiotoxicity in spontaneously respiring dog assessed as degree of increase in heart rate at 50 to 100 mg/kg, iv relative to control. The format is toxicity, organism-based, Canis lupus familiaris. Further details: dose 50-100 mg/kg, route intravenous. As to conditions: in vivo. Put shortly: (§3)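 Anesthetized, spontaneously respiring dogs. Heart rate was taken from a lead II EKG, and blood pressure from the right femoral artery by transducer. The increase in heart rate (beats/min) was scored on a graded scale with more than 4 dogs per dose, and its duration was recorded. Drugs were dissolved fresh in distilled water, diluted in physiological saline and kept on ice.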

Data set [7] concerns Canis familiaris. Nature of the data set: Bronchodilator activity in dog assessed as degree of inhibition of carbachol or histamine-induced bronchoconstriction at 440 to 880 mg/kg, it relative to control. As to conditions: dose mg/kg 440-880; route endotracheal. The class given is functional, Canis lupus familiaris. Put shortly:
as §2

Data set [8] has as its system Canis familiaris. Nature of the data set: Bronchodilator activity in dog assessed as degree of inhibition of carbachol or histamine-induced bronchoconstriction at 50 to 100 mg/kg, iv relative to control. The format is functional, Canis lupus familiaris. Particulars: dose mg/kg 50-100. Put shortly:
as §2

Data set [9] relates to Canis familiaris. Nature of the data set: Cardiotoxicity in spontaneously respiring dog assessed as time of increase in heart rate at 400 to 800 mg/kg, it relative to control. The format is toxicity, organism-based, Canis lupus familiaris. Further details: dose 400-800 mg/kg, route endotracheal. As to conditions: in vivo, inhaled_or_intranasal. Put shortly: as §3
Data set [10] deals with Canis familiaris. Briefly: Bronchodilator activity in dog assessed as time of inhibition of carbachol or histamine-induced bronchoconstriction at 400 to 800 mg/kg, it relative to control. The format is functional, Canis lupus familiaris. Particulars: dose mg/kg 400-800; route endotracheal. Put shortly:
(§4)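 Dog airway model: anesthetized, cannulated via a nonbreathing valve, with airway pressure changes recorded after iv carbachol (2–4 μg/kg) or histamine diphosphate (20–50 μg/kg) challenge, each agonist in different animals. Compounds were given iv, intraduodenally or intratracheally from fresh aqueous stocks diluted in saline. Duration (h) of inhibition of induced bronchoconstriction was followed, and the two agonist datasets were pooled.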

Data set [11] deals with Canis familiaris. Nature of the data set: Cardiotoxicity in spontaneously respiring dog assessed as degree of increase in heart rate at 400 to 800 mg/kg, it relative to control. The format is toxicity, organism-based, Canis lupus familiaris. Also on record: dose 400-800 mg/kg, route endotracheal. Particulars: in vivo, inhaled_or_intranasal. Put shortly: as §3
The test system of data set [12] is Canis familiaris. Nature of the data set: Bronchodilator activity in dog assessed as degree of inhibition of carbachol or histamine-induced bronchoconstriction at 400 to 800 mg/kg, it relative to control. The class given is functional, Canis lupus familiaris. As to conditions: dose mg/kg 400-800; route endotracheal. Put shortly:
as §2

The test system of data set [13] is Canis familiaris. Nature of the data set: Cardiotoxicity in spontaneously respiring dog assessed as time of increase in heart rate at 10 to 20 mg/kg, iv relative to control. Particulars: in vivo. Further details: dose 10-20 mg/kg, route intravenous. The format is toxicity, organism-based, Canis lupus familiaris. Put shortly:
(§5)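 Anesthetized, spontaneously respiring dogs. Heart rate monitored by lead II EKG; blood pressure from right femoral artery by pressure transducer. Rise in heart rate (beats/min) scored ±=5-15, +=20-40, ++=40-60, +++=>60, n>4/dose; duration of the rise in h. Drug stocks freshly made in distilled water, diluted in physiological saline, kept on ice.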

The subject of data set [14] is Canis familiaris. Nature of the data set: Bronchodilator activity in dog assessed as time of inhibition of carbachol or histamine-induced bronchoconstriction at 10 to 20 mg/kg, iv relative to control. The class given is functional, Canis lupus familiaris. As to conditions: dose mg/kg 10-20. Put shortly: (§6)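 Dog with airway cannulated through a nonbreathing valve. Bronchoconstriction induced by iv carbachol (2–4 µg/kg) or histamine diphosphate (20–50 µg/kg); airway pressure recorded by pressure transducer. Each compound tested against both agonists in different animals, and results were combined and averaged. Bronchodilation = % inhibition of control constriction; degree scored as +, ++, +++ (20-45, 45-70, >70%) from higher dose, ≥3 dogs/dose; duration in h.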

Data set [15] relates to Canis familiaris. Briefly: Cardiotoxicity in spontaneously respiring dog assessed as degree of increase in heart rate at 10 to 20 mg/kg, iv relative to control. The class given is toxicity, organism-based, Canis lupus familiaris. Further details: dose 10-20 mg/kg, route intravenous. Particulars: in vivo. Put shortly: as §5
The test system of data set [16] is Canis familiaris. Nature of the data set: Bronchodilator activity in dog assessed as degree of inhibition of carbachol or histamine-induced bronchoconstriction at 10 to 20 mg/kg, iv relative to control. The class given is functional, Canis lupus familiaris. Particulars: dose mg/kg 10-20. Put shortly:
as §6

Data set [17] deals with Canis familiaris. Nature of the data set: Bronchodilator activity in dog assessed as time of inhibition of carbachol or histamine-induced bronchoconstriction at 25 to 100 mg/kg, iv relative to control. The class given is functional, Canis lupus familiaris. Particulars: dose mg/kg 25-100. Put shortly:
as §4

Data set [18] has as its system Canis familiaris. Nature of the data set: Bronchodilator activity in dog assessed as degree of inhibition of carbachol or histamine-induced bronchoconstriction at 25 to 100 mg/kg, iv relative to control. The class given is functional, Canis lupus familiaris. Particulars: dose mg/kg 25-100. Put shortly:
as §2

The subject of data set [19] is Canis familiaris. Briefly: Cardiotoxicity in spontaneously respiring dog assessed as time of increase in heart rate at 4 to 8 mg/kg, iv relative to control. The format is toxicity, organism-based, Canis lupus familiaris. Also on record: dose 4-8 mg/kg, route intravenous. Particulars: in vivo. Put shortly: as §3
Data set [20] concerns Canis familiaris. Briefly: Bronchodilator activity in dog assessed as time of inhibition of carbachol or histamine-induced bronchoconstriction at 4 to 8 mg/kg, iv relative to control. The format is functional, Canis lupus familiaris. As to conditions: dose mg/kg 4-8. Put shortly:
as §4

The subject of data set [21] is Canis familiaris. Nature of the data set: Bronchodilator activity in dog assessed as time of inhibition of carbachol or histamine-induced bronchoconstriction at 200 to 400 mg/kg, id relative to control. The format is functional, Canis lupus familiaris. Particulars: dose mg/kg 200-400; route intraduodenal. Put shortly:
as §4

The subject of data set [22] is Canis familiaris. Nature of the data set: Bronchodilator activity in dog assessed as time of inhibition of carbachol or histamine-induced bronchoconstriction at 380 mg/kg, it relative to control. The class given is functional, Canis lupus familiaris. Particulars: route endotracheal. Put shortly: as §4
Data set [23] relates to Canis familiaris. Briefly: Cardiotoxicity in spontaneously respiring dog assessed as degree of increase in heart rate at 4 to 8 mg/kg, iv relative to control. The format is toxicity, organism-based, Canis lupus familiaris. Also on record: dose 4-8 mg/kg, route intravenous. As to conditions: in vivo. Put shortly:
as §3

The test system of data set [24] is Canis familiaris. Nature of the data set: Bronchodilator activity in dog assessed as degree of inhibition of carbachol or histamine-induced bronchoconstriction at 4 to 8 mg/kg, iv relative to control. As to conditions: dose mg/kg 4-8. The format is functional, Canis lupus familiaris. Put shortly: as §2
The test system of data set [25] is Canis familiaris. Nature of the data set: Bronchodilator activity in dog assessed as degree of inhibition of carbachol or histamine-induced bronchoconstriction at 200 to 400 mg/kg, id relative to control. As to conditions: dose mg/kg 200-400; route intraduodenal. The format is functional, Canis lupus familiaris. Put shortly: as §2
For data set [26], the system named is Canis familiaris. Nature of the data set: Bronchodilator activity in dog assessed as degree of inhibition of carbachol or histamine-induced bronchoconstriction at 380 mg/kg, it relative to control. The class given is functional. As to conditions: Canis lupus familiaris, route endotracheal. Put shortly:
as §2

A value given as a limit tells only on which side of the number the result lay.

For `CCCC(C)(C)C(=O)Oc1ccc([C@@H](O)CNC(C)(C)C)cc1OC(=O)C(C)(C)CCC.CS(=O)(=O)O`, in the data set on Canis familiaris [1], the Time was less than 1 h. Besides, the “inhibition (INH)” value in the data set with Canis familiaris [2] is on record as 45%.

Take `CS(=O)(=O)O.Cc1cccc(C(=O)Oc2ccc([C@@H](O)CNC(C)(C)C)cc2O)c1`: the Time in the data set with Canis familiaris [3] is less than 0.5 h; in the data set with Canis familiaris [4], less than 2 h; with Canis familiaris [5], less than 2 h. The Activity with Canis familiaris [6] is 40 beats/min. Besides, the “inhibition (INH)” value in the data set on Canis familiaris [7] and in the data set with Canis familiaris [8] was more than 70% throughout.

With `COc1ccc(C(=O)Oc2ccc([C@@H](O)CNC(C)(C)C)cc2O)cc1.Cl`, the values for the Time with Canis familiaris [9] and in the data set on Canis familiaris [10] were less than 0.5 h and less than 2 h, respectively. Also, the Activity in the data set with Canis familiaris [11] is reported as 20%. Also, in the data set on Canis familiaris [12], the “inhibition (INH)” value worked out at 45%.

With `CC(C)(C)NC[C@H](O)c1ccc(OC(=O)C(C)(C)C)c(O)c1.CS(=O)(=O)O`, the Time in the data set on Canis familiaris [13] was less than 0.5 h; in the data set on Canis familiaris [14] it was less than 2 h. Moreover, the Activity in the data set on Canis familiaris [15] worked out at 40%. The “inhibition (INH)” value in the data set on Canis familiaris [16] was found to be 45%.

Take `COc1ccc(CC(=O)Oc2ccc([C@@H](O)CNC(C)(C)C)cc2OC(=O)Cc2ccc(OC)cc2)cc1.Cl`: the Time in the data set on Canis familiaris [17] stood at 2 h. Further, the “inhibition (INH)” value in the data set on Canis familiaris [18] is reported as more than 70%.

By inhibition in vivo is commonly meant the drop in the measured response relative to a control, in per cent. In the case of `CCCC(=O)Oc1ccc([C@@H](O)CNC(C)(C)C)cc1OC(=O)CCC.Cl`, the Time was less than 1 h in the data set on Canis familiaris [19], less than 2 h in the data set with Canis familiaris [20], more than 3 h in the data set on Canis familiaris [21] and less than 2 h with Canis familiaris [22]. Further, in the data set on Canis familiaris [23], the Activity was determined as 20 beats/min. The “inhibition (INH)” value with Canis familiaris [24] and in the data set on Canis familiaris [25] was more than 70% in each case. Further, the inhibition in vivo at 380 mg/kg with Canis familiaris [26] is more than 70%.

Consider `CCC(C)C(=O)Oc1ccc([C@@H](O)CNC(C)(C)C)cc1OC(=O)C(C)CC.Cl` (stereo partly drawn), for which the Time in the data set on Canis familiaris [1] is less than 1 h. In the data set on Canis familiaris [2], the “inhibition (INH)” value came out at 45%.
